These results are taken from ChEMBL document CHEMBL2062401, “New pyrimido[5,4-e]pyrrolo[1,2-c]pyrimidines: synthesis, 2D-QSAR, anti-inflammatory, analgesic and ulcerogenicity studies” (Eur J Med Chem, 2012).

Activity calls are given as the source filed them. The rule behind the calls is not given here.

The subject of series [1] is Rattus norvegicus. Description: Gastrointestinal toxicity in Wistar albino rat assessed as incidence of stomach ulceration at 0.029 mmol/kg, po followed by another two compound doses in second and third days measured on fourth day post dose by acute ulcerogenicity study. It is filed as organism-based. Conditions: in vivo. In a few lines:
(§1)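 Adult Wistar rats of both sexes, 120–150 g, groups of 6, fasted 20 h; oral dose suspended in 1% Tween (vehicle group 1% Tween); fasted 2 h, fed 2 h, fasted 20 h; further doses on days 2 and 3. Scored: % incidence/10, mean ulcers per rat, mean severity score; ulcer index = sum of the three.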

Series [2] deals with Rattus norvegicus. The series can be described thus: Gastrointestinal toxicity in Wistar albino rat assessed as incidence of stomach ulceration at 0.029 mmol/kg, po. It is filed as organism-based. Conditions: in vivo. In a few lines:
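Rats given single oral dose suspended in saline with few drops Tween 80 (groups of 6); killed under deep ether anaesthesia 5 h after treatment; stomach opened along greater curvature and examined for lesions or bleeding; ulceration expressed as number of rats affected per group.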

Series [3] deals with Rattus norvegicus. Description: Antiinflammatory activity in Wistar albino rat assessed as inhibition of carrageenan-induced paw edema at 0.029 mmol/kg, po dosed 1 hr before carrageenan challenge measured 3 hrs post carrageenan-induced inflammation.
The test system of series [4] is Rattus norvegicus. The series can be described thus: Antiinflammatory activity in Wistar albino rat assessed as inhibition of carrageenan-induced paw edema at 0.029 mmol/kg, po dosed 1 hr before carrageenan challenge measured 2 hrs post carrageenan-induced inflammation.
Series [5] deals with Rattus norvegicus. Description: Antiinflammatory activity in Wistar albino rat assessed as inhibition of carrageenan-induced paw edema at 0.029 mmol/kg, po dosed 1 hr before carrageenan challenge measured 4 hrs post carrageenan-induced inflammation.
In series [6] the test system is Rattus norvegicus. The series can be described thus: Gastrointestinal toxicity in Wistar albino rat assessed as stomach ulcer index at 0.029 mmol/kg, po followed by another two compound doses in second and third days measured on fourth day post dose by acute ulcerogenicity study. It is filed as organism-based. Conditions: in vivo. In a few lines: as §1
Series [7] deals with Rattus norvegicus. Description: Antiinflammatory activity in Wistar albino rat assessed as inhibition of carrageenan-induced paw edema at 0.029 mmol/kg, po dosed 1 hr before carrageenan challenge measured 1 hr post carrageenan-induced inflammation. It is filed as functional. In a few lines: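 Wistar albino rats of both sexes, 120–150 g, six per group, food withdrawn the day before. Given orally 0.029 mmol/kg in saline with a few drops of Tween 80, by stomach tube, 1 h before subplantar s.c. carrageenan (0.1 ml of 1%) into the right hind paw. Paw thickness measured at 1, 2, 3 and 4 h against baseline. % inhibition = 100 × (1 − Vt/Vc).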

A short description of series [8]: Lipophilicity, log P of the compound. It is filed as physicochemical. The note with it: octanol/water.
Series [9] concerns Rattus norvegicus. Description: Antiinflammatory activity in Wistar albino rat assessed as inhibition of carrageenan-induced paw edema at 2 mg/kg, po dosed 1 hr before carrageenan challenge measured after carrageenan-induced inflammation. It is filed as functional. An outline of the steps: (§2)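 Rat carrageenan paw oedema, six animals per group. Oral doses of 1, 2, 4 and 6 mg/kg in saline/Tween 80 given 1 h before 0.1 ml of 1% carrageenan s.c. into the right hind paw. Oedema measured as thickness increase over baseline. % inhibition = 100 × (1 − Vt/Vc). IC50 derived from the dose–response and reported in mg/kg and µmol/kg.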

The test system of series [10] is Mus musculus. The series can be described thus: Analgesic activity in Swiss albino mouse assessed as inhibition of acetic acid-induced writhing at 0.029 mmol/kg. po dosed 1 hr before acetic acid challenge and measured during 30 mins post acetic acid challenge relative to indomethacin. It is filed as functional. Conditions: read-out: INH. An outline of the steps:
(§3)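 Swiss albino mice of either sex, 18–22 g, six per group. Oral suspension at 0.029 mmol/kg given 1 h before 0.3 ml of 1% acetic acid i.p. Contractions counted for 30 min, starting 5 min after injection. % protection = (n − n')/n × 100 against control writhing. Potency% = % inhibition of test / % inhibition of indomethacin × 100. Mean ± SEM, ANOVA with post hoc test.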

In series [11] the test system is Rattus norvegicus. Description: Antiinflammatory activity in Wistar albino rat assessed as inhibition of carrageenan-induced paw edema at 6 mg/kg, po dosed 1 hr before carrageenan challenge measured after carrageenan-induced inflammation. It is filed as functional. In a few lines: as §2
In series [12] the test system is Rattus norvegicus. Description: Antiinflammatory activity in po dosed Wistar albino rat assessed as inhibition of carrageenan-induced paw edema dosed 1 hr before carrageenan challenge measured after carrageenan-induced inflammation. It is filed as functional, organism-based. In a few lines:
as §2

In series [13] the test system is Rattus norvegicus. Description: Antiinflammatory activity in Wistar albino rat assessed as inhibition of carrageenan-induced paw edema at 1 mg/kg, po dosed 1 hr before carrageenan challenge measured after carrageenan-induced inflammation. It is filed as functional. An outline of the steps: as §2
Series [14] relates to Rattus norvegicus. The series can be described thus: Antiinflammatory activity in Wistar albino rat assessed as inhibition of carrageenan-induced paw edema at 4 mg/kg, po dosed 1 hr before carrageenan challenge measured after carrageenan-induced inflammation. It is filed as functional. In a few lines: as §2
Series [15] relates to Mus musculus. The series can be described thus: Analgesic activity in Swiss albino mouse assessed as inhibition of acetic acid-induced writhing at 0.029 mmol/kg. po dosed 1 hr before acetic acid challenge and measured during 30 mins post acetic acid challenge. It is filed as functional. An outline of the steps: as §3
For series [16], the species on record is Homo sapiens. The series can be described thus: Selectivity index, ratio of inhibition of COX1 to inhibition of COX2 by Cayman's COX activity assay. In a few lines:
(§4)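 COX peroxidase activity measured with a commercial COX activity assay kit (Kulmacz and Lands method), per manufacturer's instructions; % inhibition of COX-1 and COX-2 determined, selectivity expressed as ratio of COX-1 to COX-2 % inhibition.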

For series [17], the target named is Prostaglandin G/H synthase 1 (Homo sapiens) (UniProt P23219). Description: Inhibition of COX1 by Cayman's COX activity assay. An outline of the steps: as §4
Sequence of Prostaglandin G/H synthase 1 (Homo sapiens) (P23219 whole entry): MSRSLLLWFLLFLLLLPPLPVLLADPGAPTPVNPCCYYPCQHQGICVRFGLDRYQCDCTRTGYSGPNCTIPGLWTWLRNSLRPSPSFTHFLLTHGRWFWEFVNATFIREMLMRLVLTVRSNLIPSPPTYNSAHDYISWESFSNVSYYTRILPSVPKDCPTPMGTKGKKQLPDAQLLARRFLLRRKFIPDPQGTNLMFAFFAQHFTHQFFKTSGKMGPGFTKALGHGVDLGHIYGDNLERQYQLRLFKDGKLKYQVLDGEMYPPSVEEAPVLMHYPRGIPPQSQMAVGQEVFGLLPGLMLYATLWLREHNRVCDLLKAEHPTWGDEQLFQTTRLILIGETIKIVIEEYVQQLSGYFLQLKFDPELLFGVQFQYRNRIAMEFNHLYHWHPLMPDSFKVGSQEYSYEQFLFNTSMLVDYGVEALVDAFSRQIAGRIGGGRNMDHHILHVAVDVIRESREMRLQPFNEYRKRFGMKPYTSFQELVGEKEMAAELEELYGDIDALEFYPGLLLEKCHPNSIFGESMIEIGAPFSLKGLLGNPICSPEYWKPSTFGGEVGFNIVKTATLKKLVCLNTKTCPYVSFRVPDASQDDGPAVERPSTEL

Turning to `Cc1ccc(-c2cc(C(F)(F)F)nn2-c2ccc(S(N)(=O)=O)cc2)cc1` [CELECOXIB], the Activity is on record as 6.66% in [1] and “Toxic” in series [2]. For the same compound, the inhibition in vivo at 29 µmol/kg in series [3] came out at 47%; in [4], 34%; in [5], 48%; in [7] it was 54%. In series [6], the UI is listed as 11.13.
Take `O=C(O)Cc1nc2c(c(=O)[nH]1)C1CCCN1C(=O)N2c1ccccc1` (centres undefined): the logP in series [8] is 0.749. Besides, the inhibition in vivo at 2 mg/kg in [9] stood at 40%. For the same compound, the writhing inhibition relative to indomethacin (potency %) at 29 µmol/kg in series [10] is 87.2%. The figures for the Activity in series [1] and in series [2] were 8.33% and “Toxic”, respectively. The inhibition in vivo at 29 µmol/kg in series [3] was determined as 72%; in series [4] it was 70%; in series [5], 80%; in series [15], 57.6%; in series [7], 77%. Besides, the inhibition in vivo at 6 mg/kg in series [11] came to 74%. The IC50 in series [12] worked out at 10 µmol/kg. The inhibition in vivo at 1 mg/kg in series [13] stood at 20%. Also, in series [6], the UI is reported as 10.49. Also, in [14], the inhibition in vivo at 4 mg/kg was 64%.
With `Cc1c(NC(=O)c2nc3c(c(=O)[nH]2)C2CCCN2C(=O)N3c2ccccc2)c(=O)n(-c2ccccc2)n1C` (centres undefined), in [8], the logP came to 2.09. For the same compound, in [9], the inhibition in vivo at 2 mg/kg was 48%. In addition, the writhing inhibition relative to indomethacin (potency %) at 29 µmol/kg in [10] is 95.7%. The Activity is 5% in [1] and “Non-toxic” in [2]. Further, the inhibition in vivo at 29 µmol/kg in series [3] turned out to be 78%; in series [4], 68%; in series [5], 83%; in [15] it was 63.3%; in series [7] it was 78%. Moreover, the Ratio in [16] is 1.3. Further, the inhibition in vivo at 6 mg/kg in series [11] amounted to 77%. Further, the IC50 in series [12] was 6 µmol/kg. Also, the inhibition in vivo at 1 mg/kg in [13] was found to be 30%. Besides, the UI in [6] is listed as 7.16. For the same compound, the inhibition entry in [17] is “Active”. Moreover, the inhibition in vivo at 4 mg/kg in series [14] is 78%.
Regarding `Cc1cc(-c2ccccc2)nn1C(=O)c1nc2c(c(=O)[nH]1)C1CCCN1C(=O)N2c1ccccc1` (centres undefined), the logP in series [8] was found to be 3.7. Also, in [9], the inhibition in vivo at 2 mg/kg worked out at 45%. Moreover, the writhing inhibition relative to indomethacin (potency %) at 29 µmol/kg in series [10] stood at 59.8%. For the same compound, the Activity in [1] was 6.66%; in [2], “Non-toxic”. Besides, the inhibition in vivo at 29 µmol/kg in series [3] amounted to 59%; in [4] it was 65%; in series [5] it was 62%; in series [15], 39.6%; in series [7], 78%. In addition, in series [16], the Ratio stood at 1.02. The inhibition in vivo at 6 mg/kg in series [11] amounted to 60%. Also, the IC50 in series [12] amounted to 8 µmol/kg. In [13], the inhibition in vivo at 1 mg/kg is 20%. In addition, in [6], the UI is 10.94. Moreover, in series [17], the inhibition result was “Active”. Further, the inhibition in vivo at 4 mg/kg in [14] was found to be 65%.
Consider `CCOC(=O)Cc1nc2c(c(=O)[nH]1)C1CCCN1C(=O)N2c1ccccc1` (centres undefined), for which, in series [8], the logP is 1.53. The inhibition in vivo at 2 mg/kg in series [9] came out at 32%. Besides, the writhing inhibition relative to indomethacin (potency %) at 29 µmol/kg in [10] came out at 107%. Moreover, the results for the Activity in series [1] and in series [2] were 5% and “Non-toxic”, respectively. Moreover, the inhibition in vivo at 29 µmol/kg in series [3] worked out at 90%; in series [4], 80%; in series [5], 89%; in [15] it was 70.8%; in series [7], 81%. The inhibition in vivo at 6 mg/kg in series [11] stood at 64%. Also, the IC50 in series [12] amounted to 11 µmol/kg. For the same compound, the inhibition in vivo at 1 mg/kg in [13] was found to be 12%. The UI in series [6] is 7. The inhibition in vivo at 4 mg/kg in series [14] turned out to be 60%.
In the case of `COc1ccc2c(c1)c(CC(=O)O)c(C)n2C(=O)c1ccc(Cl)cc1` [INDOMETHACIN], the results for the Activity in series [1] and in [2] were 10% and “Toxic”, respectively. The inhibition in vivo at 29 µmol/kg in series [3] stood at 47%; in series [4] it was 39%; in [5] it was 51%; in series [15], 66.1%; in series [7], 57%. In addition, the UI in series [6] is 14.73.
